In brackets after ≈: the same amount, converted by molar mass. Activity calls are given as the source filed them. The calls are words filed in the database; no cut-off is given here. Where a SMILES comes first, the peptide text is derived from it. Bridges are numbered along the chain shown (N, C = ends).
Key:
Pseudomonas aeruginosa = assay: Antibacterial activity against Pseudomonas aeruginosa ATCC 27853 assessed as inhibition of bacterial growth at 6 to 12 hrs by dilution method; format: functional; conditions: time 6-12 hrs
Method in brief: (§1)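 Broth-free microdilution MIC assay. Microbes were grown overnight in 3% TSB at 37 °C, washed twice and resuspended in Tris buffer, then adjusted by A600 to 1 × 10⁶ cells/mL (about 50 000 cells/well). Cells were mixed 1:1 with 2-fold serial dilutions of peptide in Tris buffer (highest tested 32.5 μM) and held 5 h. Then 20% TSB was added and plates incubated 6–12 h at 37 °C, depending on organism. MIC was read as the lowest concentration giving 100% growth inhibition. Run in triplicate.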

Staphylococcus aureus = assay: Antibacterial activity against Staphylococcus aureus ATCC 29213 assessed as inhibition of bacterial growth at 6 to 12 hrs by dilution method; format: functional; conditions: time 6-12 hrs; method in brief: as §1
Candida albicans = assay: Antibacterial activity against Candida albicans ATCC 90028 assessed as inhibition of bacterial growth at 6 to 12 hrs by dilution method; format: functional; conditions: time 6-12 hrs; method in brief: as §1
Cell membrane = assay: Induction of bacterial inner membrane permeabilization in Escherichia coli assessed as carboxyfluorescein leakage measured for 45 mins by fluorescence based microplate reader assay; format: subcellular
Method in brief: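 Liposomes were made from E. coli polar lipid extract loaded with 100 mM carboxyfluorescein in 10 mM Tris, pH 7.4, extruded through 100 nm membranes and gel-filtered. They were added at 10 μM final lipid to 2-fold peptide dilutions in Tris at 37 °C, with no cumulative additions. Dequenching was monitored for 45 min and normalized to 0.16% Triton X-100 after baseline subtraction. Values are the mean ± SD of triplicates; EC50 came from a variable-slope sigmoidal fit against log concentration.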

U-937 [1] = assay: Cytotoxicity against human U-937 cells assessed as cell survival at 20 uM incubated for 72 hrs by FMCA assay; format: functional, cell-based
Method in brief: (§2)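 FMCA with U937 human lymphoma cells, about 20 000 cells/well, exposed to 2-fold peptide dilutions for 72 h at 37 °C in 5% CO₂. Cells were washed with PBS and given FDA in Q2 buffer (NaCl/HEPES, pH 7.4) for 40 min at 37 °C. Fluorescence was read at ex 485/em 538 nm. Viability was expressed as % of control after blank subtraction; IC50 came from a variable-slope sigmoidal fit against log concentration.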

U-937 [2] = assay: Cytotoxicity against human U-937 cells assessed as inhibition of cell growth incubated for 72 hrs by FMCA assay; format: functional, cell-based; conditions: U-937, 72 h
Method in brief: as §2, with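 “°C.” for “°C. Fluorescence was read at ex 485/em 538 nm.”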

| SMILES | MIC (Pseudomonas aeruginosa) [µM] | MIC (Staphylococcus aureus) [µM] | MIC (Candida albicans) [µM] | EC50 (Cell membrane) [µM] | Activity (U-937 [1]) | IC50 (U-937 [2]) [µM] |
| --- | --- | --- | --- | --- | --- | --- |
| CC[C@H](C)[C@@H]1NC(=O)CNC(=O)[C@H](CC(N)=O)NC(=O)[C@H]([C@@H](C)CC)NC(=O)[C@H](Cc2ccc(O)cc2)NC(=O)[C@@H]2CSSC[C@H]3NC(=O)CNC(=O)[C@H](Cc4ccccc4)NC(=O)[C@H](Cc4ccc(O)cc4)NC(=O)[C@H](C)NC(=O)[C@@H]4CSSC[C@H](NC(=O)[C@H](CO)NC(=O)[C@H](CSSC[C@H](NC(=O)[C@H](C)NC1=O)C(=O)NCC(=O)N[C@@H](CCC(=O)O)C(=O)N[C@@H](CO)C(=O)N4)NC(=O)CNC(=O)[C@@H]1CCCN1C(=O)[C@H]([C@@H](C)CC)NC(=O)[C@H](Cc1c[nH]c4ccccc14)NC3=O)C(=O)N[C@@H](CCCCN)C(=O)N[C@@H](CC(=O)O)C(=O)N[C@@H](CCCCN)C(=O)N[C@@H](C(C)C)C(=O)N2 | > 10 | > 10 | > 10 | 0.14 | Active | – |
| CC[C@H](C)[C@@H]1NC(=O)[C@H](C)NC(=O)[C@H](CO)NC(=O)[C@H](CO)NC(=O)[C@H]([C@@H](C)CC)NC(=O)[C@@H]2CSSC[C@@H]3NC(=O)[C@H](C(C)C)NC(=O)[C@H](CCCCN)NC(=O)[C@H](CO)NC(=O)[C@H](CCCCN)NC(=O)[C@@H]4CSSC[C@H](NC(=O)[C@H](CO)NC(=O)[C@H](CCC(=O)O)NC(=O)CNC(=O)[C@H](CSSC[C@H](NC(=O)CNC1=O)C(=O)N[C@@H](CO)C(=O)N4)NC(=O)[C@@H]1CCCN1C(=O)[C@H]([C@@H](C)CC)NC(=O)CNC(=O)[C@H](CC(N)=O)NC(=O)[C@H](CCCNC(=N)N)NC(=O)[C@H](Cc1ccc(O)cc1)NC3=O)C(=O)N[C@@H](C(C)C)C(=O)N[C@@H](Cc1c[nH]c3ccccc13)C(=O)N[C@@H]([C@@H](C)CC)C(=O)N1CCC[C@H]1C(=O)N2 (cyclo(AIGCSCKSKVCYRNGIPCGESCVWIPCISS); disulfide 4-18, 6-22, 11-27) | 10 (≈ 31.4 µg/mL) | > 10 | > 10 | – | – | 0.26 |
| CC[C@H](C)[C@@H]1NC(=O)[C@H](Cc2ccccc2)NC(=O)[C@H](C(C)C)NC(=O)[C@@H]2CSSC[C@@H]3NC(=O)[C@H](CO)NC(=O)[C@H]4CSSC[C@H](NC(=O)[C@@H]5CCCN5C(=O)[C@H](C(C)C)NC(=O)CNC(=O)[C@H](CC(N)=O)NC(=O)[C@H](CC(N)=O)NC(=O)[C@H](Cc5ccc(O)cc5)NC(=O)[C@H](CSSC[C@H](NC(=O)[C@@H]5CCCN5C1=O)C(=O)N[C@@H](Cc1ccccc1)C(=O)N[C@@H]([C@@H](C)O)C(=O)N[C@@H]([C@@H](C)O)C(=O)N[C@@H](C(C)C)C(=O)N[C@@H](C(C)C)C(=O)NCC(=O)N4)NC(=O)[C@H](C(C)C)NC(=O)[C@H](CCCCN)NC(=O)[C@H](CC(=O)O)NC(=O)[C@H](CCCCN)NC3=O)C(=O)NCC(=O)N[C@@H](CCC(=O)O)C(=O)N[C@@H](CO)C(=O)N2 | > 10 | > 10 | > 10 | 0.16 | Active | – |
| CC[C@H](C)[C@@H]1NC(=O)[C@H](C(C)C)NC(=O)[C@H]([C@@H](C)O)NC(=O)[C@H]([C@@H](C)O)NC(=O)[C@H]([C@@H](C)CC)NC(=O)[C@H]2CSSC[C@@H]3NC(=O)[C@H](C(C)C)NC(=O)[C@H](CCCCN)NC(=O)[C@H](CC(=O)O)NC(=O)[C@H](CCCCN)NC(=O)[C@@H]4CSSC[C@H](NC(=O)[C@H](CO)NC(=O)[C@H](CCC(=O)O)NC(=O)CNC(=O)[C@H](CSSC[C@@H](NC(=O)CNC1=O)C(=O)N[C@@H](CO)C(=O)N4)NC(=O)[C@@H]1CCCN1C(=O)[C@H](C(C)C)NC(=O)CNC(=O)[C@H](CC(N)=O)NC(=O)[C@H]([C@@H](C)O)NC(=O)[C@H](Cc1ccc(O)cc1)NC3=O)C(=O)N[C@@H](C(C)C)C(=O)N[C@@H](Cc1ccccc1)C(=O)N[C@@H]([C@@H](C)CC)C(=O)N1CCC[C@H]1C(=O)N2 | > 10 | > 10 | > 10 | 0.16 | Active | – |

Reference: ChEMBL document CHEMBL5226362, “Screening for Cyclotides in Sri Lankan Medicinal Plants: Discovery, Characterization, and Bioactivity Screening of Cyclotides from Geophila repens” (J Nat Prod, 2023)
